Calls of active or inactive are those of the source.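 Rule for the calls, unless noted: active = visually confirmed hit in the image check and inhibition above 20%; inconclusive = visually confirmed hit but inhibition not above 20%; inactive = no visual hit in the image check.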
What was measured:
[1] = inhibitors of TNFa-induced NFkB p65 translocation, primary screen, imaging, HUVEC, MLSMR starter and 10KST1 sets (AID 438;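 active = inhibition above 20% together with a positive visual image hit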;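 note: compound added about 3h40 before a 20 min TNFalpha stimulation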;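 for inhibition: signal is the nuclear over cytoplasmic p65 intensity ratio per well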); settings: HUVEC TNFa-induced p65 nuclear translocation; cell count: measured here: nuclei count (cytotoxicity indicator), at 2.08 µM; inhibition: at 2 µM, stronger effect = higher value, 0% TNFa-plus-vehicle, 100% no-TNFa wells
[2] = inhibitors of E-selectin induction by TNFa, primary screen, imaging, HUVEC, immunofluorescence, MLSMR starter and 10KST1 sets (AID 487); settings: HUVEC TNFalpha-induced E-selectin immunofluorescence imaging, at 2 µM; inhibition: stronger effect = higher value; nuclei count: measured here: cell number, toxicity;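 for inhibition: signal is fraction of cell area covered by stained E-selectin grains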;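 for nuclei count: 100% = median nuclei count of all wells on the same plate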
[3] = DUSP6 inhibitors restoring Erk phosphorylation by chemical complementation, primary imaging in DUSP6-transfected HeLa (AID 609;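 active = compounds giving at least 50% inhibition in the cell-based MKP-3 phosphatase rescue imaging test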;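 for inhibition: phospho-Erk level distribution per well compared with pooled transfected vehicle control wells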); settings: HeLa MKP-3 transfected, phospho-Erk imaging KS statistic, at 10 µM, cells stimulated with TPA for 15 min
[4] = target: Dual specificity protein phosphatase 6 (Homo sapiens) (UniProt Q16828); experiment: as above; settings: HeLa MKP-3 transfected, phospho-Erk imaging KS statistic; at 10 µM; stronger effect = higher value; cells stimulated with TPA for 15 min
Dual specificity protein phosphatase 6 (Homo sapiens), sequence (Q16828 whole entry, looked up): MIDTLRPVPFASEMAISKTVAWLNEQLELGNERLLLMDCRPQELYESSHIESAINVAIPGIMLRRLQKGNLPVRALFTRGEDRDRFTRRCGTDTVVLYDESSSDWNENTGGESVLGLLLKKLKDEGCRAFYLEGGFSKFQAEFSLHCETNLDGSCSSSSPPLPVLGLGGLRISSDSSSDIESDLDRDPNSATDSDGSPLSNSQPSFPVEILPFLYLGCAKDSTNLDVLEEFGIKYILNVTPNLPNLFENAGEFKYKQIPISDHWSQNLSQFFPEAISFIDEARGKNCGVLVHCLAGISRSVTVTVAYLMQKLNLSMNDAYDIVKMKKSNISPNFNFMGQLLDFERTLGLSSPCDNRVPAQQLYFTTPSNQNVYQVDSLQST

[5] = target: Voltage-gated potassium channel subunit beta-2 (Rattus norvegicus) (UniProt P62483); experiment: KvBeta enzyme negative modulators, primary screen, biochemical, NADPH fluorescence (AID 622;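 active = fluorescence slope higher than the sample average by over 3 SD, cut at about -0.22 in these data, passing the limit was not always enough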;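 note: slope of raw intensity against log time taken from 70 to 1610 s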); settings: recombinant KvBeta, 4-cyanobenzaldehyde reduction, at 10 µM, stronger effect = higher value
Voltage-gated potassium channel subunit beta-2 (Rattus norvegicus), sequence (P62483 whole entry, looked up): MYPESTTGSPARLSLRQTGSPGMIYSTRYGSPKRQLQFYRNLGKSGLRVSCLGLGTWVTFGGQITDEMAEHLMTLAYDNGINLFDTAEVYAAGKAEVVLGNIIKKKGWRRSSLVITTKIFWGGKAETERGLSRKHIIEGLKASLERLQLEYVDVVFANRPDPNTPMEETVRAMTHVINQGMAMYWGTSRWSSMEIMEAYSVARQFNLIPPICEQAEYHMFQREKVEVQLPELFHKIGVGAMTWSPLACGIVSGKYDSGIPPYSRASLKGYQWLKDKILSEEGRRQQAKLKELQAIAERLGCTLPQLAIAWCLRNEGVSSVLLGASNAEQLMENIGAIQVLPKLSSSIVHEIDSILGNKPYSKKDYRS

[6] = target: Voltage-gated potassium channel subunit beta-2 (Rattus norvegicus) (UniProt P62483); experiment: KvBeta positive modulators, primary screen, biochemical, NADPH fluorescence (AID 623;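 active = NADPH fluorescence slope more negative than the mean of all samples by about 3 SD, 99.7% confidence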;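 note: fluorescence intensity change per second fitted from 20 to 320 s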); settings: Recombinant KvBeta, NADPH fluorescence decrease slope, 10 min; at 10 µM; stronger effect = lower value
[7] = target: Alpha-2C adrenergic receptor (Homo sapiens) (UniProt P18825); experiment: modulators of alpha2C/GIRK thallium flux, primary screen, cell-based, HEK293 alpha2C/GIRK1/2 (AID 624;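 active = fluorescence slope after compound addition differing from the mean of all screened samples at 99.7% confidence, in either direction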;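 note: slope of fluorescence ratio to pre-addition baseline per second over 15 to 24 s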); settings: thallium flux BTC fluorescence, at 10 µM, actives lie on both sides
Alpha-2C adrenergic receptor (Homo sapiens), sequence (P18825 whole entry, looked up): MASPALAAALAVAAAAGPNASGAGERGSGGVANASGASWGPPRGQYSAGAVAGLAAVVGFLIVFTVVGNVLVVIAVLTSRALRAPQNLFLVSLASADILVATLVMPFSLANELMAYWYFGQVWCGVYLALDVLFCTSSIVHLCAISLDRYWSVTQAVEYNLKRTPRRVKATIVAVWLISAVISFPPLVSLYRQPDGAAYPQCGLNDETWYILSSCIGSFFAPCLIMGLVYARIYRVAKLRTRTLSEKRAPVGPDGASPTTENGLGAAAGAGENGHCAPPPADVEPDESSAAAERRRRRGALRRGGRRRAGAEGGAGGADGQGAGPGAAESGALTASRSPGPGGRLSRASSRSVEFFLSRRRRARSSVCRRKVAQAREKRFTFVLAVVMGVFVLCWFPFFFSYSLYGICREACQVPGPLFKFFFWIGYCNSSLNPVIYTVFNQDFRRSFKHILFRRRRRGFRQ

[8] = inhibitors of larval lipid processing in zebrafish, primary screen, whole organism, PED6 fluorescence, gall bladder and intestine (AID 686;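 active = a full or partial loss of lipid-probe fluorescence in the fish gall bladder, intestine or both, judged by eye; inactive = no fluorescence loss, or compound toxic to the fish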;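 note: larvae 5 to 7 days old with five fish per well; signal comes from phospholipase A2 cleavage of quenched PED6 carried via bile; overnight exposure to compound and PED6 before scoring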); settings: Zebrafish larvae PED6 lipid processing, fluorescence scoring; screened at 20 µM (by protocol)
In short: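 Doses: 20 µM single dose. Test system: live zebrafish larvae aged 5-7 days, whole organism. Quantity: five larvae per well. Measured by: By-eye fluorescence microscopy. Reagent: ingested quenched lipid PED6 at 100 nM. Read-out: visual per-well fluorescence inhibition score. Times: overnight exposure of larvae to compound plus PED6.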

[9] = inhibitors of Chlamydomonas gravitaxis, primary screen, whole organism, Chlamydomonas reinhardtii, WT vs cilia-less mutant, absorbance, 96-well (AID 463189;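 active = inhibition at or above 50% relative to wild type and mutant plate controls; inactive = inhibition below 50%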;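 note: 0% = wild type cc124 cells in DMSO and 100% = ciliumless bld1 mutant cells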); settings: OD600 absorbance, 2 days, at 10 µM, stronger effect = higher value
[10] = measured here: cell density z-score
[11] = measured here: nuclear c-Myc green intensity z-score
[12] = measured here: nuclear pErk red intensity z-score, stronger effect = higher value

Row | Structure (SMILES) | cell count [1] | inhibition [1] | inhibition [2] | nuclei count [2] [%] | z-score [3, 10] | z-score [3, 11] | z-score [3, 12] | inhibition [4] | fluorescence slope [5] | NADPH fluorescence slope [6] | slope [7] | outcome [8] | inhibition [9]
1 | CC1(C)Cc2c(sc3nc4n(c(=N)c23)CCCCC4)CO1 | 637 | -5.2% (inactive) | 57.2% (inactive) | 169 | -0.678 | 2.31 | -0.487 | -7.28% (inactive) | -0.414 (inactive) | -4.7e-05 (inactive) | 0.00482 (inactive) | inactive | -1.35% (inactive)
2 | c1cc(-c2nnc3sc(C4CCCCC4)nn23)ccn1 | 660 | -3% (inactive) | -26.6% (inactive) | 150 | 0.217 | -0.0752 | 0.0462 | -7.86% (inactive) | -0.419 (inactive) | -0.00016 (inactive) | 0.00483 (inactive) | inactive | 70.8% (active)
3 | Cc1ccc(S(=O)(=O)N2CCN(c3nc(C)c4c(c3C#N)CC(C)(C)OC4)CC2)cc1 | 645 | -13.9% (inactive) | 9.7% (inactive) | 182 | 1 | -1.7 | 0.0451 | 22.7% (inactive) | -0.471 (inactive) | -0.000183 (inactive) | 0.0077 (inactive) | inactive | 110% (active)
4 | CCCOC(=O)CSC1=C(C#N)C(c2ccccc2OCC)C(C#N)C(=O)N1 (stereo not drawn) | 487 | -1.9% (inactive) | -37.3% (inactive) | 101 | 0.769 | -0.531 | 1.5 | 7.48% (inactive) | -0.499 (inactive) | -0.000121 (inactive) | 0.00584 (inactive) | inactive | -14.4% (inactive)
5 | CNS(=O)(=O)c1cccc2nsnc12 | 592 | -20.7% (inactive) | -98.5% (inactive) | 141 | -1.23 | 0.529 | 1.87 | -15% (inactive) | -0.51 (inactive) | -3.5e-05 (inactive) | 0.005 (inactive) | inactive | 11.1% (inactive)
6 | CC(C)Cc1nc(N2CCCCC2)c(C#N)c2c1CCC2 | 513 | -0.1% (inactive) | -91.7% (inactive) | 135 | -1.47 | 0.461 | -0.497 | 1.6e-07% (inactive) | -0.506 (inactive) | -3.4e-06 (inactive) | 0.006 (inactive) | inactive; toxic | -3.52% (inactive)
7 | COc1ccc(N2C(=O)CN=C2Nc2nc(C)cc(C)n2)cc1 | 570 | -16.6% (inactive) | -179% (inactive) | 144 | 1.15 | -0.727 | 0.0405 | 1.98% (inactive) | -0.509 (inactive) | -6.2e-05 (inactive) | 0.00444 (inactive) | inactive | 0.296% (inactive)
8 | O=c1c2c3c(sc2n2cnnc2n1Cc1ccccc1)CN(Cc1ccccc1)CC3 | 620 | -1.6% (inactive) | 66.2% (inactive) | 104 | 0.015 | 0.568 | 0.295 | 6.04% (inactive) | -0.427 (inactive) | -1.4e-05 (inactive) | 0.0049 (inactive) | inactive | 22.4% (inactive)
9 | CN1c2ccccc2N(C)C1c1c(O)ccc2ccccc12 | 340 | -22% (inactive) | -387% (inactive) | 180 | 0.38 | -1.52 | 0.412 | -2.07% (inactive) | -0.407 (inactive) | -4.1e-05 (inactive) | 0.00586 (inactive) | inactive | 1.66% (inactive)
10 | O=S1(=O)C[C@@H](N2CCOCC2)[C@H](N2CCOCC2)C1 | 513 | 3.1% (inactive) | -110% (inactive) | 133 | -0.578 | 0.935 | 0.179 | -3.5% (inactive) | -0.462 (inactive) | -7.3e-05 (inactive) | 0.00558 (inactive) | inactive | 3.28% (inactive)
11 | CCCCNC(=O)c1cc2n(n1)C(C(F)(F)F)CC(c1ccccc1)N2 (stereo not drawn) | 519 | -6.4% (inactive) | -41.1% (inactive) | 107 | -0.754 | -0.242 | 0.464 | 1.75% (inactive) | -0.529 (inactive) | -5.9e-05 (inactive) | 0.00405 (inactive) | inactive | -3.15% (inactive)
12 | Clc1cccc(-c2nn3c(-c4cccc(Cl)c4)nnc3s2)c1 | 612 | -7.8% (inactive) | -20.4% (inactive) | 169 | 1.02 | 1.46 | -0.806 | -4.27% (inactive) | -0.412 (inactive) | -0.000162 (inactive) | 0.00698 (inactive) | inactive | 14.4% (inactive)
13 | Cc1cc(C)c(C#N)c(SCC(=O)NC2CC2)n1 | 646 | -7.6% (inactive) | -12% (inactive) | 154 | 2.42 | -0.939 | 0.0715 | 2.92% (inactive) | -0.444 (inactive) | -5.6e-05 (inactive) | 0.00581 (inactive) | inactive | 0.954% (inactive)
14 | COC(=O)c1cc2c(=O)n3cccc(C)c3nc2n(Cc2cccnc2)c1=N | 626 | -15% (inactive) | -113% (inactive) | 159 | 2.59 | -0.798 | -0.054 | 25.7% (inactive) | -0.523 (inactive) | -3.6e-05 (inactive) | 0.00531 (inactive) | inactive | 32.4% (inactive)
15 | Cn1c(N2CCOCC2)nc2c1c(=O)n(Cc1ccc(Cl)c(Cl)c1)c(=O)n2C | 616 | -1.9% (inactive) | -39.8% (inactive) | 146 | -0.645 | 0.0379 | -0.103 | 2.46% (inactive) | -0.474 (inactive) | -0.000203 (inactive) | 0.00465 (inactive) | inactive | 24.4% (inactive)
16 | CSc1nc(C)cc(OCCNS(=O)(=O)c2cc(C)ccc2C)n1 | 384 | -16% (inactive) | -21.6% (inactive) | 141 | 0.846 | -0.567 | -1.02 | 12.3% (inactive) | -0.414 (inactive) | -8.3e-05 (inactive) | 0.00593 (inactive) | inactive | 117% (active)
17 | CC(C)Oc1ccc(/C(O)=C2/C(=O)C(=O)N(CCN3CCOCC3)C2c2ccccc2)cc1 (stereo not drawn) | 564 | 4.6% (inactive) | -21.9% (inactive) | 179 | -0.496 | -0.0457 | 0.947 | -1.12% (inactive) | -0.338 (inactive) | -1.3e-05 (inactive) | 0.0044 (inactive) | inactive | 0.719% (inactive)
18 | C=C(Br)Cn1c(CCCC)nc2ccccc21 | 496 | -6.3% (inactive) | -117% (inactive) | 145 | 0.895 | -1.74 | -1.25 | 3.56% (inactive) | -0.492 (inactive) | -0.000115 (inactive) | 0.00483 (inactive) | inactive | 35.5% (inactive)
19 | Cc1ccc(/C=c2\sc3n(c2=O)CN(c2ccc(Br)cc2)CN=3)o1 | 367 | -0.5% (inactive) | -127% (inactive) | 137 | 1.52 | -1.23 | -1.08 | 22.7% (inactive) | -0.389 (inactive) | -1.9e-05 (inactive) | 0.00432 (inactive) | inactive | -6.84% (inactive)
20 | COc1ccc2c(=O)c(-c3nc(C)cs3)coc2c1 | 559 | -18.2% (inactive) | -220% (inactive) | 141 | 1.07 | 0.0883 | 0.691 | 1.98% (inactive) | -0.543 (inactive) | -3.8e-05 (inactive) | 0.0045 (inactive) | inactive | 1.43% (inactive)
21 | CC1(C)CC(=O)C(CCCN2C(=O)c3ccccc3C2=O)C(=O)C1 | 527 | 0.1% (inactive) | 10.1% (inactive) | 93.2 | -0.253 | 0.312 | -1.11 | -5.26% (inactive) | -0.379 (inactive) | -1.5e-05 (inactive) | 0.00431 (inactive) | inactive | 18% (inactive)
